Source: ChEMBL document CHEMBL2176954, “General synthesis of β-alanine-containing spider polyamine toxins and discovery of nephila polyamine toxins 1 and 8 as highly potent inhibitors of ionotropic glutamate receptors” (J Med Chem, 2012)

Tests used:
Type in all cases: functional, cell-based, Oocyte
[1] = target: Glutamate receptor 1 (Rattus norvegicus, UniProt P19490); test: Antagonist activity at rat GluA1 receptor expressed in Xenopus oocytes at membrane potential -60 mV by two-electrode voltage-clamp electrophysiology assay
Procedure, shortened: (§1)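 Two-electrode voltage clamp at −60 mV on oocytes expressing the iGlu receptor subtype. Cells first received a maximally effective agonist concentration, then increasing toxin concentrations co-applied with agonist. IC50 values are means from 6 to 12 experiments, reported with 95% confidence intervals.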

[2] = target: Glutamate receptor ionotropic, NMDA 2A (Rattus norvegicus, UniProt P35439+Q00959); test: Antagonist activity at rat glutamate N1/2A receptor expressed in Xenopus oocytes at membrane potential -60 mV by two-electrode voltage-clamp electrophysiology assay; procedure, shortened: as §1
[3] = target: T1, Glutamate receptor ionotropic, kainate 1 (Rattus norvegicus, UniProt P22756); test: Antagonist activity at rat GluK1 receptor expressed in Xenopus oocytes by two-electrode voltage-clamp at membrane potential -60 to -80 mV electrophysiology assay
Procedure, shortened: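 GluK1-expressing oocytes were clamped by two-electrode voltage clamp and given a maximally effective agonist concentration, then increasing toxin concentrations plus agonist. IC50 was determined at −60 mV and at −80 mV to assess voltage dependence of block. Values at −60 mV are means of 6 to 12 experiments.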

[4] = target: T1, Glutamate receptor ionotropic, kainate 1; test: Antagonist activity at rat GluK1 receptor expressed in Xenopus oocytes at membrane potential -60 mV by two-electrode voltage-clamp electrophysiology assay; procedure, shortened: as §1

Chain of Glutamate receptor 1 (P19490 whole entry): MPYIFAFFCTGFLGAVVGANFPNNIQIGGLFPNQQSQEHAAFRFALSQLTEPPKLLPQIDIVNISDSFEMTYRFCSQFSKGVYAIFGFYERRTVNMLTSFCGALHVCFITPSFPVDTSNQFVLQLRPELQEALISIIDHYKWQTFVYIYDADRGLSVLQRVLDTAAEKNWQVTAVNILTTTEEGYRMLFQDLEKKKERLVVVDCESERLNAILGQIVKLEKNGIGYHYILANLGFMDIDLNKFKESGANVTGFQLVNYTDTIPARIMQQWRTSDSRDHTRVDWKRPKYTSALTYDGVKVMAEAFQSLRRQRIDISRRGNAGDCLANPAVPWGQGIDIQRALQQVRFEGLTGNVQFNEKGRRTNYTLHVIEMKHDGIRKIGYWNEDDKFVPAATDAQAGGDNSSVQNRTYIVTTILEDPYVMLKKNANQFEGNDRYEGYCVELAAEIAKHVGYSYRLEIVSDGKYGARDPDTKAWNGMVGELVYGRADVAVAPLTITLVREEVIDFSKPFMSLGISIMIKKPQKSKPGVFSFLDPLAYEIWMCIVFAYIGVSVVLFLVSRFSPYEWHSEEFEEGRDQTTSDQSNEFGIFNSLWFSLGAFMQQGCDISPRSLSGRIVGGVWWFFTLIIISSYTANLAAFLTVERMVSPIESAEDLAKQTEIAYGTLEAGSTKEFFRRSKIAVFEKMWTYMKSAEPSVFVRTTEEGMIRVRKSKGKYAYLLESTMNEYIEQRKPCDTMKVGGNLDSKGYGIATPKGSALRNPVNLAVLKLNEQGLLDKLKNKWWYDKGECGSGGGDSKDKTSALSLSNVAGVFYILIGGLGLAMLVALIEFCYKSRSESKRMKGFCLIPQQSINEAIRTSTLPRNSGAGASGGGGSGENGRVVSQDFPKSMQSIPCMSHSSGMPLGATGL
T1 sequence (P22756 whole entry): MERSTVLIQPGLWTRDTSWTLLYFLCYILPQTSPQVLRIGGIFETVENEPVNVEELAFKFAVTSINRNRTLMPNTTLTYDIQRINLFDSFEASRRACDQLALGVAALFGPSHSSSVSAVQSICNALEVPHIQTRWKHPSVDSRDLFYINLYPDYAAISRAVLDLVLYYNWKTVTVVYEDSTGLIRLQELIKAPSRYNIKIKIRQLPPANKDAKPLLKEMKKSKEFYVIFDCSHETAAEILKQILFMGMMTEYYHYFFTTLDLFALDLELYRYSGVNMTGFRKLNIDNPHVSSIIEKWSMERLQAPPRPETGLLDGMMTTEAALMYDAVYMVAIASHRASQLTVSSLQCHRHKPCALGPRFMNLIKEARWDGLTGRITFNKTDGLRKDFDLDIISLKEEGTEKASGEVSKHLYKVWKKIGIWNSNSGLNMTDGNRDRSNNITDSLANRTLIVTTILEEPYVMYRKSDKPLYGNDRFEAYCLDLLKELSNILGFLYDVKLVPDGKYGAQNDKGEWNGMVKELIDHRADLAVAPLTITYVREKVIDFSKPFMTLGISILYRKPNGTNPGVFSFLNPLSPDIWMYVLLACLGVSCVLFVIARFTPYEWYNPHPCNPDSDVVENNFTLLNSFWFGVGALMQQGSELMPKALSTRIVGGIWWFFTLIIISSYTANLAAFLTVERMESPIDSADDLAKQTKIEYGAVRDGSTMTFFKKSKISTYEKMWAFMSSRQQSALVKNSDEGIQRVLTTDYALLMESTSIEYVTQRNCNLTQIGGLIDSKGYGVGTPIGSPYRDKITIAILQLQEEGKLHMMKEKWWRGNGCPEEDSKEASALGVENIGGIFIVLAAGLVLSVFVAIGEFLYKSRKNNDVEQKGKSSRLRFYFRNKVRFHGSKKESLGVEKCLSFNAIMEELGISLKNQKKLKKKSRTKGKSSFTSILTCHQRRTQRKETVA
Chain of Glutamate receptor ionotropic, NMDA 2A (Q00959 whole entry, one chain of several): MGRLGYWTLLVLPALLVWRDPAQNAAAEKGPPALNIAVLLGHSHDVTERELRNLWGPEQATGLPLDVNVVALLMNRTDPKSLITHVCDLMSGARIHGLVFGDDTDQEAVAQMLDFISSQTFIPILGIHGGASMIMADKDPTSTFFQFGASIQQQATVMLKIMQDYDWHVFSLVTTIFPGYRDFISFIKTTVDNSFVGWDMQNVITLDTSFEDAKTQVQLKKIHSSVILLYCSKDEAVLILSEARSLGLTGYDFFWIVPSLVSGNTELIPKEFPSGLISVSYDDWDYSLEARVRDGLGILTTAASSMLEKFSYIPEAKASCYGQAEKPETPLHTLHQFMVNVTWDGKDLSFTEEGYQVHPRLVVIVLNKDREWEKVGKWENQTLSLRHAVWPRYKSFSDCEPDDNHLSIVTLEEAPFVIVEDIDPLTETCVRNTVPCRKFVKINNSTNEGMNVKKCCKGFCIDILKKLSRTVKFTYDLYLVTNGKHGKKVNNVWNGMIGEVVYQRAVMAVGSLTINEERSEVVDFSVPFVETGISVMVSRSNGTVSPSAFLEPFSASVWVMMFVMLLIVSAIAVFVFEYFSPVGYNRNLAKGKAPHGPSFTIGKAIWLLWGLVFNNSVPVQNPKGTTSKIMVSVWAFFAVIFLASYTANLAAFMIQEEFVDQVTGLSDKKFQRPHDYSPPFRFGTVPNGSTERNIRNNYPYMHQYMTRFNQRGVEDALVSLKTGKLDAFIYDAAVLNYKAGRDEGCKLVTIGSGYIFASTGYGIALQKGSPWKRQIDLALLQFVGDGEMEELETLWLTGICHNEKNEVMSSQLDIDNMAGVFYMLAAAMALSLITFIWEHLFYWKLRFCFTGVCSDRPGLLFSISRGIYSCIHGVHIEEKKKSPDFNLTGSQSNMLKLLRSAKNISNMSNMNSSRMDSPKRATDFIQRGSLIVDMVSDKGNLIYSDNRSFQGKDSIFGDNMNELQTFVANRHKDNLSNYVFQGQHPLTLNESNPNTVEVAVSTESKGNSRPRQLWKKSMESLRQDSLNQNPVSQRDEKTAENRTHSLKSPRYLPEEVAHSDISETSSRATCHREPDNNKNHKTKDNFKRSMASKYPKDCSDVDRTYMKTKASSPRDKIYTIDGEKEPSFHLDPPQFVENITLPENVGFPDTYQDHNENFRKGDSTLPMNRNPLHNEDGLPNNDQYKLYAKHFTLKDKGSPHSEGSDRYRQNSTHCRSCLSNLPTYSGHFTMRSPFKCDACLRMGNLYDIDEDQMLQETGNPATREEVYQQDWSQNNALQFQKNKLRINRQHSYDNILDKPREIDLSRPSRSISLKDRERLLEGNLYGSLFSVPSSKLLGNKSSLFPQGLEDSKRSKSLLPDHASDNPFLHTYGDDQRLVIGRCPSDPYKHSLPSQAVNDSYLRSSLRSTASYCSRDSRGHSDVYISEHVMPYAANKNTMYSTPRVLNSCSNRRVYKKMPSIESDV

Compound | IC50 [1] [nM] | IC50 [2] [nM] | IC50 [3] [nM] | IC50 [4] [nM]
N=C(N)NCCC[C@H](N)C(=O)NCCCNCCCNCCCCCNC(=O)[C@H](CC(N)=O)NC(=O)Cc1ccc(O)cc1O | 135 | 177 | – | –
NCCCNCCCCNCCC(=O)NCCCCCNC(=O)[C@H](CC(N)=O)NC(=O)Cc1c[nH]c2ccccc12 | 27 | 150 | 0.28 | 0.82
NCCCNCCCCNCCC(=O)NCCCCCNC(=O)[C@H](CC(N)=O)NC(=O)Cc1ccc(O)cc1O [JORO SPIDER TOXIN 3] | 65 | 1710 | – | 19
C[C@H](NC(=O)CNC(=O)[C@@H](N)CCCNC(=N)N)C(=O)NCCCCNCCC(=O)NCCCCCNC(=O)[C@H](CC(N)=O)NC(=O)Cc1ccc(O)cc1O | 1080 | > 10000 | – | 2580
N=C(N)NCCC[C@H](N)C(=O)NCCCCNCCC(=O)NCCCCCNC(=O)[C@H](CC(N)=O)NC(=O)Cc1ccc(O)cc1O [NEPHILA SPIDER TOXIN 3] | 137 | 5410 | – | 164
NCCCNCCCCNCCC(=O)NCCCCCNC(=O)[C@H](CC(N)=O)NC(=O)Cc1c[nH]c2cccc(O)c12 | 51 | 1390 | 0.19 | 0.33
